Screening results: PubChem, Broad Institute
The list is not random: actives were taken first. Their share in the collection is about 3.2%.
MLL AF4-AF9 inh – inhibitors of human MLL-AF4/AF9 interaction | inhibition, % at 10 µM | AlphaScreen, biotin-AF4 peptide binding to FLAG-AF9 | P42568 | actives 0.47% (n = 350,000) | AID 651704;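 active means every replicate reaching a set inhibition limit, whatever the replicate mean, cut at about 25% in these data; inconclusive means mean inhibition reaches that limit but some replicates miss it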;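 further: 0% = plate neutral control median and 100% = total signal loss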
S100A4 inh HTS – blocks human S100A4 binding to myosin IIA peptide | P26447 | inhibition, % at 10.7 µM | S100A4/TAMRA-MyoIIA peptide fluorescence polarization | actives 0.14% (n = 360,000);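 active means mean inhibition of at least 70% across replicates, with every replicate also reaching that level; inconclusive means mean inhibition reaches 70% but some replicates fall short; inactive means mean inhibition below 70%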
Target sequence (P26447 whole entry, looked up): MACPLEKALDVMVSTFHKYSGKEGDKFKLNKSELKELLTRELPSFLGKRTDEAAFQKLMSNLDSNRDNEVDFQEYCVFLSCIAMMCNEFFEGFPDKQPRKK
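Compound dosing: one dose per compound; test system: human S100A4 monomer with TAMRA-labelled myosin IIA peptide; probe or stimulus: TAMRA-labelled myosin IIA heavy-chain peptide probe, 5 nM; medium: HEPES buffer with Ca2+, pH 7.2; schedule: 5 min incubation before reading; benchmarks: neutral control DMSO, positive control TFP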
PfHsp90 set2 – inhibits growth of yeast expressing Plasmodium falciparum Hsp90; S. cerevisiae expressing PfHsp90, BacTiter-Glo ATP, 48 h; yeast lacking PDR1 and PDR3 efflux regulators; actives 0.32% (n = 310,000); inhibition, % at 9.4 µM;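 active means every replicate shows inhibition above about 80%, whatever the replicate mean, limit read from the data; inconclusive means mean inhibition reaches the set limit but some replicate falls short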;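 further: 0% = DMSO neutral controls and 100% = 20 µM radicicol positive controls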
Ecoli rRNA inh – selective bacterial rRNA inhibition in E. coli; GFP signal change (wild-type ribosome), % (no concentration beside the values); actives 1.6% (n = 350,000); E. coli WT GFP vs humanized-ribosome RFP mutants, fluorescence, 24 h; stronger effect = lower value; DMSO median 0, no signal -100;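 active means significant combined selectivity score with lowered wild-type GFP, culture density cut under 30%, mutant RFP and density less affected; inactive means any of these conditions unmet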
DENV2 CPE – inhibitors of DENV2 cytopathic effect; DENV2-infected cells, cytopathic effect rescue, plate reader; CPE inhibition, % at 9.99 µM; AID 651640; actives 1.7% (n = 350,000); in the data active means CPE inhibition above about 20%, passing the limit was not always enough; inconclusive means no clear call, values can overlap the other calls; tested in BHK-21 cells;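 further: 0% = median of neutral control wells and 100% = median of positive control wells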
Cneo AK release – causes C. neoformans cell lysis; actives 0.2% (n = 360,000); adenylate kinase release luminescence, 4 h; normalised: neutral wells 0, clomiphene wells 100; lysis activity, % at 15 µM;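 active means mean lysis activity across replicates of at least 80%, whatever share of replicates individually reach that level; inactive means mean lysis activity below 80%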
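Material: C. neoformans cells; Schedule: 4 h static compound exposure, 37 °C, read 1 h post-reagent; Measured by: adenylate kinase release luminescence; Read-out: signal increase indicating cell lysis; Controls: Clomiphene as positive lysis control.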
The depositor's hits bear a star; ? = inconclusive; / = no result shown.

SMILES	MLL AF4-AF9 inh	S100A4 inh HTS	PfHsp90 set2	Ecoli rRNA inh	DENV2 CPE	Cneo AK release
O=C(C[C@H]1CC[C@@H]2[C@H](COC[C@H](O)CN2S(=O)(=O)c2cccc(Cl)c2)O1)N1CCOCC1	-3	-5	/	-1	21*	-1
COc1ccc(-c2csc(CCn3nc(C)cc3C)n2)cc1	-22	-2	-17	-21*	2	/
CC(C)NC(=O)N(C)C[C@H]1Oc2c(NS(=O)(=O)c3ccc(Cl)cc3)cccc2C(=O)N([C@H](C)CO)C[C@@H]1C	-1	1	/	-3	?	-2
CCC(=O)N1CC2(C1)[C@H](c1ccc(-c3ccccc3C)cc1)[C@H](CO)N2C(=O)CC	-1	-8	/	-2	-11	/
C[C@H](CO)N1C[C@H](C)[C@@H](CN(C)Cc2cccc(F)c2)Oc2ncc(C#CCc3ccccc3)cc2C1=O	11	-7	/	-35*	-9	4
CCCCCCCCCCCCCCCC(O)C[N+](C)(C)CCO (configuration not stated)	3	-11	111*	-66	7	/
CCC(=O)N1CC2(C1)[C@@H](c1ccccc1)[C@H](CO)N2C(=O)NC(C)C	-17	-1	/	1	0	/
CNC[C@@H]1OCCCC[C@@H](C)Oc2ccc(NS(=O)(=O)c3cccs3)cc2C(=O)N([C@H](C)CO)C[C@H]1C	-29	101*	/	2	-4	50
COc1ccccc1S(=O)(=O)N[C@H]1C=C[C@H](CC(=O)N2CCCCC2)O[C@@H]1CO	-13	-2	/	-1	0	20
Cc1ccc(NC2C(=O)NC(=O)NC2=O)cc1	-2	-2	-1	/	36*	1
C[C@@H]1CN([C@@H](C)CO)C(=O)c2cc(/C=C/c3ccccc3)cnc2O[C@H]1CN(C)Cc1ccccc1F	28*	34	/	-25	8	2
CN1C[C@@H]2[C@H](c3ccccc31)[C@H](CO)N2Cc1ccccc1Cl	4	6	/	-5	-4	-14
CCOc1ccc(N2C(=O)C(=O)/C(=C(/O)c3ccccc3)C2c2ccccc2[N+](=O)[O-])cc1 (configuration not stated)	0	3	7	-17*	6	/
BrC(/C=N/N1CCN(Cc2ccccc2)CC1)=C/c1ccccc1	9	-1	1	-42*	3	-1
Cc1ccc(S(=O)(=O)N(C)C[C@H]2Oc3c(NC(=O)Nc4cccc5ccccc45)cccc3C(=O)N([C@H](C)CO)C[C@@H]2C)cc1	2	7	/	0	35*	7
COc1ccc(/C=C(/C#N)C(=O)NC2CCCCC2)cc1Br	/	/	/	/	/	-1
CCCNC(=O)N1C[C@@H](O)COC[C@@H]2O[C@H](CC(=O)N[C@H]3CCN(Cc4ccccc4)C3)CC[C@H]21	-8	-4	/	0	-2	-3
O=C(Nc1ccc(F)cc1)N1CCc2ccccc2C1	-1	3	17	-14	-4	/
CCOc1ccc(NC(=O)c2ccc(NC(=O)c3ccc(CN4CCOCC4)cc3)cc2)cc1	-26	4	-6	5	-2	/
O=C(C1CCC1)N1C[C@@H]2[C@H](c3ccccc31)[C@H](CO)N2C(=O)Cc1ccccn1	/	/	/	-1	/	-4
COc1cc(C(=O)NCC(=O)N/N=C/c2cccnc2)cc(OC)c1OC	45*	-6	-13	4	-3	0
C[C@@H]1CCCCO[C@H](CN(C)Cc2ccccc2)[C@H](C)CN([C@H](C)CO)C(=O)c2cc(NC(=O)C3CCCCC3)ccc2O1	14	-4	/	1	-8	-2
Cc1noc(C)c1S(=O)(=O)Nc1ccc2c(c1)C(=O)N([C@@H](C)CO)C[C@@H](C)[C@@H](CN(C)S(=O)(=O)c1c(C)noc1C)O2	/	/	/	1	/	/
O=C(c1cccc(F)c1)N1CCCCN2[C@H](CO)[C@H](c3ccc(-c4ccncc4)cc3)[C@@H]2C1	-2	16	/	-2	22*	0
CN1c2ccc(-c3ccccc3F)cc2[C@H]2[C@H](CCN2S(=O)(=O)c2ccc(F)cc2)[C@H]1CO	/	3	/	-2	65*	6
SMILES	MLL AF4-AF9 inh	S100A4 inh HTS	PfHsp90 set2	Ecoli rRNA inh	DENV2 CPE	Cneo AK release
COc1cccc(C(O)c2nc(-c3ccc(N(C)C)cc3)cs2)c1 (configuration not stated)	7	22	/	-1	-11	0
C[C@H]1CN([C@@H](C)CO)C(=O)c2cc(C#CC3(O)CCCC3)cnc2O[C@@H]1CN(C)C(=O)C1CC1	/	/	/	5	/	/
COc1cccc(C(=O)NC2CCCN(C3Cc4ccccc4C3)C2)c1OC (configuration not stated)	26*	-1	18	5	-5	-5
Cc1ccc(NS(=O)(=O)c2ccc3c(c2)NC(=O)CCS3)cc1C	-3	-3	13	-26*	5	1
O=C(Nc1ccccc1)N[C@H]1CC[C@@H](CCn2cc(-c3ccccc3F)nn2)O[C@@H]1CO	1	1	/	-2	13	/
O=C(COc1cc2oc(=O)c3c(c2cc1Cl)CCCC3)NCC1CCC(C(=O)O)CC1 (configuration not stated)	1	0	-13	-23*	0	-1
Cc1ccc(Nc2nc(N)c([N+](=O)[O-])c(NCc3ccco3)n2)cc1	/	/	-77	/	/	/
C[C@@H]1CCCCO[C@H](CN(C)S(=O)(=O)c2cn(C)cn2)[C@@H](C)CN([C@H](C)CO)C(=O)c2cc(NS(=O)(=O)c3cn(C)cn3)ccc2O1	-2	-5	/	4	-6	62
CC(C)NC(=O)N(C)C[C@@H]1Oc2ncc(C#Cc3ccc(F)cc3)cc2C(=O)N([C@H](C)CO)C[C@H]1C	0	-2	/	-4	-9	0
COc1ccccc1-c1ccc([C@@H]2C[C@H]3[C@H](CON3C)CN2C(=O)c2ccc(-c3ccccc3)cc2)cc1	1	-1	/	8	38*	-4
Cc1ccc(S(=O)(=O)Nc2cccc3c2O[C@H](CN(C)S(=O)(=O)c2cccs2)[C@@H](C)CN([C@@H](C)CO)C3=O)cc1	-1	11	/	-2	63*	63
COc1cccc(-c2ccc3c(c2)[C@@H]2[C@@H](CCN2C(=O)C2CC2)[C@H](CO)N3)c1	14	18	/	-1	-2	/
COc1cc(CO)cc(Br)c1OCC(=O)Nc1cccc2ccccc12	1	5	18	-24*	10	1
O=C(CN1CCOCC1)N[C@@H]1CC[C@@H](CCNC(=O)C2CCC2)O[C@@H]1CO	-1	16	/	0	-3	98*
NC(=O)c1ccc(N=Cc2ccc([N+](=O)[O-])s2)cc1	-8	-2	104*	-22	8	/
CCCC#Cc1cnc2c(c1)C(=O)N([C@H](C)CO)C[C@H](C)[C@@H](CN(C)C(=O)Nc1c(C)noc1C)O2	-2	1	/	9	1	4
COc1ccc(Cl)cc1NC(=O)NCCN1CCCCC1	1	-43	/	-1	2	7
